Experiments:
[1] = biological target: Serine/threonine-protein kinase pim-1 (Homo sapiens, UniProt P11309); test: Inhibition of PIM1 (unknown origin) at 1 uM relative to control; conditions: values are per cent of control
Method in brief: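 The supplementary panel puts Pim1 in the KinomeSCAN competitive binding format; compounds at 1 µM in duplicate; percent […] control.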

[2] = biological target: T1, Serine/threonine-protein kinase PLK4 (Homo sapiens) (UniProt O00444); test: Inhibition of PLK4 (unknown origin) at 1 uM relative to control; conditions: values are per cent of control
T1 sequence (whole entry): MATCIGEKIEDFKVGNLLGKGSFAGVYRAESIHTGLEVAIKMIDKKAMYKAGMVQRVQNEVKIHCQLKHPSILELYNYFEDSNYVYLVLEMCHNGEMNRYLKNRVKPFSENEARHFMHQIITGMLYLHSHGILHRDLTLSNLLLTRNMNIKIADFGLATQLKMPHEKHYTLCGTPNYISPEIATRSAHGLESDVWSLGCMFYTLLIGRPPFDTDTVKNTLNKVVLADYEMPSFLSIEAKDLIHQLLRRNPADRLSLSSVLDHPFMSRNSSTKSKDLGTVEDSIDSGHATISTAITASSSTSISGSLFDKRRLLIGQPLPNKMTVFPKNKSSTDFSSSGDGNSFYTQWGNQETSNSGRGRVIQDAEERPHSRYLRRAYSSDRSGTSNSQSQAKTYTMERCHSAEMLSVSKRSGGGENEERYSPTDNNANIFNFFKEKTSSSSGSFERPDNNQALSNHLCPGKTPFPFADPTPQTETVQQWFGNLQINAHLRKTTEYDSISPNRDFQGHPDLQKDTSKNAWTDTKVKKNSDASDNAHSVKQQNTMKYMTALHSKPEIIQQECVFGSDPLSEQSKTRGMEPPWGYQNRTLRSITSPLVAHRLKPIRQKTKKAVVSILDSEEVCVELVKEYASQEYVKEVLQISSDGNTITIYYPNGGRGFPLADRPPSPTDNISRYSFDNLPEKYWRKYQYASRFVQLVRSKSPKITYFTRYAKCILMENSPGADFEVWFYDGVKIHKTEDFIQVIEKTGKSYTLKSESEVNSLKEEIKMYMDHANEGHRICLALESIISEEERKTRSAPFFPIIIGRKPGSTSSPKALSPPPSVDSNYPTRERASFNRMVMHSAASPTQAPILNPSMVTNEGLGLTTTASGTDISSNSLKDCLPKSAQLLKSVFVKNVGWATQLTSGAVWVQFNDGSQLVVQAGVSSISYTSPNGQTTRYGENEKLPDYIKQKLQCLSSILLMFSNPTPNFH
Method in brief: (§1)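 KinomeSCAN competitive binding panel of 100 kinases; compounds tested at 1 µM in duplicate; read-out is percent […] control.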

[3] = biological target: T2, Serine/threonine-protein kinase D2 (Homo sapiens) (UniProt Q9BZL6); test: Inhibition of PRKD2 (unknown origin) at 1 uM relative to control; conditions: values are per cent of control; method in brief: as §1
T2 sequence (whole entry): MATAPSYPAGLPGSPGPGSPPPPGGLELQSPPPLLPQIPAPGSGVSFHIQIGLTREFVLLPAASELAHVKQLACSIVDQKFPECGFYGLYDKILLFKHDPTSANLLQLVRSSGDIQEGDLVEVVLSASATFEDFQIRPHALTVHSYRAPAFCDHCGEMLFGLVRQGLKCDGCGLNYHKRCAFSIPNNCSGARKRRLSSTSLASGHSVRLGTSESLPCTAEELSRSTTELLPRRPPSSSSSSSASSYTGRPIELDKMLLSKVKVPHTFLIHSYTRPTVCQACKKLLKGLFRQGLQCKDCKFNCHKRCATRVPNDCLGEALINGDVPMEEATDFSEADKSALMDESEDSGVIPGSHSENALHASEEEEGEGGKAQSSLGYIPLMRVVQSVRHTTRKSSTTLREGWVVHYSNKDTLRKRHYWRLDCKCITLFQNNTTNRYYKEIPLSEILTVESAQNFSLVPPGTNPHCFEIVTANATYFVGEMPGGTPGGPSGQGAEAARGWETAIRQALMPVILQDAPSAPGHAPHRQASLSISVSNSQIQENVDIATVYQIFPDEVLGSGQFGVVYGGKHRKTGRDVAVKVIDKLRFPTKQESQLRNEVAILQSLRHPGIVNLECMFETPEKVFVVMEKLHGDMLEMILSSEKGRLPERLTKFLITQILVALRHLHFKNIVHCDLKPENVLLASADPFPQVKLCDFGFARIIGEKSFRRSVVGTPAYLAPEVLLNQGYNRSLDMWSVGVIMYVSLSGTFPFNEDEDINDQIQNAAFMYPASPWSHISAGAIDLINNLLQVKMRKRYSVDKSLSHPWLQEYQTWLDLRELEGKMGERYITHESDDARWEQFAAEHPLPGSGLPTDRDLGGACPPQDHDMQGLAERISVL

[4] = biological target: Epithelial discoidin domain-containing receptor 1 (Homo sapiens) (UniProt Q08345); test: Inhibition of DDR1 (unknown origin) at 1 uM relative to control; values are per cent of control
[5] = biological target: Serine/threonine-protein kinase/endoribonuclease IRE1 (Homo sapiens) (UniProt O75460); test: Inhibition of ERN1 (unknown origin) at 1 uM relative to control; values are per cent of control
[6] = biological target: T3, Aurora kinase A (Homo sapiens) (UniProt O14965); test: Inhibition of AURKA (unknown origin) at 1 uM relative to control; values are per cent of control
T3 sequence (whole entry): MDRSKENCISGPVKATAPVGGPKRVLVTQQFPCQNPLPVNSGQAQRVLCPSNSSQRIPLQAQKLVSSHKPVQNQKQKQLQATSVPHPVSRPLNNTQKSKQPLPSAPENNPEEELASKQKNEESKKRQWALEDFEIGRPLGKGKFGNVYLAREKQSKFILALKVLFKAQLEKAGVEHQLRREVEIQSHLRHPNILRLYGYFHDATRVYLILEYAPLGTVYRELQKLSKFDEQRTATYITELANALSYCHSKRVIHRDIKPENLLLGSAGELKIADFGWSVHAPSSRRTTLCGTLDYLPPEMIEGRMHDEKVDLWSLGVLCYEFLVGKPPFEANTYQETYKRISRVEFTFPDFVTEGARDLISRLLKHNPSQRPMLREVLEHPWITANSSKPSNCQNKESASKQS

[7] = biological target: Ephrin type-A receptor 4 (Homo sapiens) (UniProt P54764); test: Inhibition of EPHA4 (unknown origin) at 1 uM relative to control; values are per cent of control
[8] = biological target: Serine/threonine-protein kinase MARK1 (Homo sapiens) (UniProt Q9P0L2); test: Inhibition of MARK1 (unknown origin) at 1 uM relative to control; values are per cent of control
[9] = biological target: Tyrosine-protein kinase JAK2 (Homo sapiens) (UniProt O60674); test: Inhibition of JH1 catalytic domain of JAK2 (unknown origin) at 1 uM relative to control; values are per cent of control
Chain of Tyrosine-protein kinase JAK2 (Homo sapiens) (O60674 whole entry, the tested form may be a part): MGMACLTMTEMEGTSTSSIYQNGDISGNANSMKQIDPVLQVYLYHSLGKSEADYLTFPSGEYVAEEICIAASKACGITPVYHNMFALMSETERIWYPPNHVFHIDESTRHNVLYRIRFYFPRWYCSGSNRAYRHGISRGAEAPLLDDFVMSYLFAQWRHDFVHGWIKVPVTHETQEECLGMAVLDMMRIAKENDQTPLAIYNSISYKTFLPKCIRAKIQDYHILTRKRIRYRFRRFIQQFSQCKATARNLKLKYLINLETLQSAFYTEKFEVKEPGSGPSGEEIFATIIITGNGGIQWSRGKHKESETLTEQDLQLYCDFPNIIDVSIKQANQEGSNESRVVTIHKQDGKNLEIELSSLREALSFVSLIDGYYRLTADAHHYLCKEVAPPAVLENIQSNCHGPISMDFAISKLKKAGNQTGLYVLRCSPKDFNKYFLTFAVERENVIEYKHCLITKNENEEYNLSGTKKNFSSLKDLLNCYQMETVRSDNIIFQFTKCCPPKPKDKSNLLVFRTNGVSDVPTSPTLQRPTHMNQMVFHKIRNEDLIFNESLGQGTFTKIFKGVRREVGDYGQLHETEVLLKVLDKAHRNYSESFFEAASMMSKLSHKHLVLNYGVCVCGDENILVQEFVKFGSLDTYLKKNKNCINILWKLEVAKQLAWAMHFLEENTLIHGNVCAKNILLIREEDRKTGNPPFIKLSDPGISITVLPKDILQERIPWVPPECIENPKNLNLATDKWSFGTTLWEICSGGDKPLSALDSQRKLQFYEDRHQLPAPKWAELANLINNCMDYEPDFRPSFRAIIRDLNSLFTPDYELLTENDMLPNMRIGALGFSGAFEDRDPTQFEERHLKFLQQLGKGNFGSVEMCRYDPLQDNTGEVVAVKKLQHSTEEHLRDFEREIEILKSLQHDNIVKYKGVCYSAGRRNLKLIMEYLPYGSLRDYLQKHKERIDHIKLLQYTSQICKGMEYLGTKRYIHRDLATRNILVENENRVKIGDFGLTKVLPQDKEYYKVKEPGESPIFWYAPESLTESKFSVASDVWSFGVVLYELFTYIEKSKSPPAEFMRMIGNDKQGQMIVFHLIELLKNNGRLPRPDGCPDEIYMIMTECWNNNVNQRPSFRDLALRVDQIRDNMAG

Chain of Epithelial discoidin domain-containing receptor 1 (Homo sapiens) (Q08345 whole entry, the tested form may be a part): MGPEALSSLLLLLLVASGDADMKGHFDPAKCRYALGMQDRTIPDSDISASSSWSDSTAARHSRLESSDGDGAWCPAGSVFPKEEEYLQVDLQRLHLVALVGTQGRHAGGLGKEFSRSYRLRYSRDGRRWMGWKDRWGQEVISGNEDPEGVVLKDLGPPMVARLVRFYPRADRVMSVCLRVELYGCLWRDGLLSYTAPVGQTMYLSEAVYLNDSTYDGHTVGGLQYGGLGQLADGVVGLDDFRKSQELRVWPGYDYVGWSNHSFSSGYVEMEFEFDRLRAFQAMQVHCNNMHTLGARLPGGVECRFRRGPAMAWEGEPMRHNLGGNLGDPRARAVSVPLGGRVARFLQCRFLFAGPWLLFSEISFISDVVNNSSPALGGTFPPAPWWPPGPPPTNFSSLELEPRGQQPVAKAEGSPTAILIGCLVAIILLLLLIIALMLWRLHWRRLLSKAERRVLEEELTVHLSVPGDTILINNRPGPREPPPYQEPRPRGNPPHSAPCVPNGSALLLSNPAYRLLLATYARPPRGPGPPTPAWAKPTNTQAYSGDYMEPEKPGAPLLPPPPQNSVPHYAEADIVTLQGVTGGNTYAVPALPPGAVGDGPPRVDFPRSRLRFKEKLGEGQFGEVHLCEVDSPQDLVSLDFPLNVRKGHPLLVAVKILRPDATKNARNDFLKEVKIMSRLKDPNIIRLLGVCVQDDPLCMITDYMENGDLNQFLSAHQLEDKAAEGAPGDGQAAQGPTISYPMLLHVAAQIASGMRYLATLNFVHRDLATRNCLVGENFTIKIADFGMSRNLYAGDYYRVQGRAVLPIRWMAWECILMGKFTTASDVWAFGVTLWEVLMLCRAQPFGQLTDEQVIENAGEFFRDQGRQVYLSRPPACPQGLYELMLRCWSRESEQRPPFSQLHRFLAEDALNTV
Chain of Serine/threonine-protein kinase pim-1 (P11309 whole entry, looked up): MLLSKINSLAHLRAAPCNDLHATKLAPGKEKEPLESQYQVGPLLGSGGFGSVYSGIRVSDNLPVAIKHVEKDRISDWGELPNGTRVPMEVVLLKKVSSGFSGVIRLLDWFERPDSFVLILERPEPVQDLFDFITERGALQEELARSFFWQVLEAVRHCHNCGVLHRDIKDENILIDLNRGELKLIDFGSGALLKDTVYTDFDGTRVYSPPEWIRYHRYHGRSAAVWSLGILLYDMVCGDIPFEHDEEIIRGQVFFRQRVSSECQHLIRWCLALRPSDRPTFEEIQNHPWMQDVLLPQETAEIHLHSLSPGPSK
Chain of Serine/threonine-protein kinase/endoribonuclease IRE1 (Homo sapiens) (O75460 19-977 limits assumed): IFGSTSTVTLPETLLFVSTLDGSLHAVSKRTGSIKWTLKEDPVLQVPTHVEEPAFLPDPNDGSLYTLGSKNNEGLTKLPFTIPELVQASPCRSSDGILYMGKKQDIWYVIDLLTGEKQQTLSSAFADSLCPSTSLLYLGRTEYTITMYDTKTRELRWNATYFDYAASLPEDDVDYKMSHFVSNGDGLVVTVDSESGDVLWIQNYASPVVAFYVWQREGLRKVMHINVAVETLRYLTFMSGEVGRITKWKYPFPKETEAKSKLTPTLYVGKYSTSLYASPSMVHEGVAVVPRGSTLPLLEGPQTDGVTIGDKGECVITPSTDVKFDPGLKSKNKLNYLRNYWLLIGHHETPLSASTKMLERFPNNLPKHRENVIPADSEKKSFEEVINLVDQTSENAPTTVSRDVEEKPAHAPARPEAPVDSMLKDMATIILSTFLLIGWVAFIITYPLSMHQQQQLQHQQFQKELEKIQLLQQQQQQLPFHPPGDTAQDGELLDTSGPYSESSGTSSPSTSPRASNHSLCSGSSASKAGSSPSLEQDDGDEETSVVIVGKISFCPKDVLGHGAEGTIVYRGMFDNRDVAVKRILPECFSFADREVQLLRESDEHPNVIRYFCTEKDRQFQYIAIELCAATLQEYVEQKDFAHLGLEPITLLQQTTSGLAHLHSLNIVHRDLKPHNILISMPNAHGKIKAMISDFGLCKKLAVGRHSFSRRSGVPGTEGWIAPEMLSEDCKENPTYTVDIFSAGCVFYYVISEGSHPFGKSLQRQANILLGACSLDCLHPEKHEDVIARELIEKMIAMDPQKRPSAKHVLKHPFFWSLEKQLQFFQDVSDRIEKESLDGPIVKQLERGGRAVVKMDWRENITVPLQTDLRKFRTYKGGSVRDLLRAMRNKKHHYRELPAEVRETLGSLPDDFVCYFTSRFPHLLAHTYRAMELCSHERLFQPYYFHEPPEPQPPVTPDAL
Chain of Serine/threonine-protein kinase MARK1 (Homo sapiens) (Q9P0L2 whole entry, looked up, the tested form may be a part): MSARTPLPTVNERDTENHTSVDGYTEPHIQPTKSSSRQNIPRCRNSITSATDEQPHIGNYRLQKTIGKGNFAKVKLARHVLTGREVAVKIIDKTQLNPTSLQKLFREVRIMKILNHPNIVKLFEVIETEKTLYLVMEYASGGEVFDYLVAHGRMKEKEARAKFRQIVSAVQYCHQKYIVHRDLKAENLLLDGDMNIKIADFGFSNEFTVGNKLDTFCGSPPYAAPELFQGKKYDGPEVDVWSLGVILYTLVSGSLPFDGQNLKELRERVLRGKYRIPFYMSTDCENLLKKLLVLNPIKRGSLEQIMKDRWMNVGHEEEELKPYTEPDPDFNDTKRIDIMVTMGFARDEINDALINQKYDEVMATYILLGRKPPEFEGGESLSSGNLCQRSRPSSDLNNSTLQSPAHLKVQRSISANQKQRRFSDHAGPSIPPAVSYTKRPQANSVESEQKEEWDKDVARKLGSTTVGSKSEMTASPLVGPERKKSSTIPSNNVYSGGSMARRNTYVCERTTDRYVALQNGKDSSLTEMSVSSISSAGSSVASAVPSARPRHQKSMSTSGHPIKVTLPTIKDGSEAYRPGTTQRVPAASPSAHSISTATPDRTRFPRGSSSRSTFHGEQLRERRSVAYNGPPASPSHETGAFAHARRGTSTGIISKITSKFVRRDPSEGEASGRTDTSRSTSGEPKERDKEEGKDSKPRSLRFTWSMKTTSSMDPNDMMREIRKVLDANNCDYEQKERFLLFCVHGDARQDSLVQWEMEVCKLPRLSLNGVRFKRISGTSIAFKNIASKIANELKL
Chain of Ephrin type-A receptor 4 (Homo sapiens) (P54764 whole entry): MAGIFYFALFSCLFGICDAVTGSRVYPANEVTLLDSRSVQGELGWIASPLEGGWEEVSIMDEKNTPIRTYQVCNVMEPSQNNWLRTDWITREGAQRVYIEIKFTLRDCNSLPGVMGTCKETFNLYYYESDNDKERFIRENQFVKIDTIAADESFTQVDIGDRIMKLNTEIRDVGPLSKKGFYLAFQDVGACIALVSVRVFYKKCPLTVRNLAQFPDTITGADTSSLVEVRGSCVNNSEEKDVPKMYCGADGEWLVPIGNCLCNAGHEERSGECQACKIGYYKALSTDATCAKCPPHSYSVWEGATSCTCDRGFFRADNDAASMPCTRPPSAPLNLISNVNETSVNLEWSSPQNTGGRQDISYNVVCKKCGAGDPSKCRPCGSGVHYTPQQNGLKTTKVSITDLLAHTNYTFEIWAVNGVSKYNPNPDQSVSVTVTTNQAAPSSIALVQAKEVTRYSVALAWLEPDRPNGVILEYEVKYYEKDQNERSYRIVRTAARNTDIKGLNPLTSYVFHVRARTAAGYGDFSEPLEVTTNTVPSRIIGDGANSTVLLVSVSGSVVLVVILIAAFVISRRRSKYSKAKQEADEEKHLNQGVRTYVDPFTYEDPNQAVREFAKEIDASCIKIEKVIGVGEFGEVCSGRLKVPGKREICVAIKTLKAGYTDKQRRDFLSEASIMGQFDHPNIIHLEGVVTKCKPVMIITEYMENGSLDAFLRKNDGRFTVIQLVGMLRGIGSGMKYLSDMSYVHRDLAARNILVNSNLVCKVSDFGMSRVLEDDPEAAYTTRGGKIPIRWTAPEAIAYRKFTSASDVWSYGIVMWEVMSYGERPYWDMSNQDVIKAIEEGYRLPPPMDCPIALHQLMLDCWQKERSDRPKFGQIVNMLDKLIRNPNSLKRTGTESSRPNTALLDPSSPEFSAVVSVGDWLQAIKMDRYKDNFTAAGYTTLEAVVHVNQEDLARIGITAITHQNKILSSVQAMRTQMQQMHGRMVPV

Row | Compound | residual binding, % of control [1] [%] | residual binding, % of control [2] [%] | residual binding, % of control [3] [%] | residual activity [4] [%] | residual activity [5] [%] | residual activity [6] [%] | residual activity [7] [%] | residual activity [8] [%] | residual activity [9] [%]
1 | CCOC(=O)c1sc(-c2ccncc2)nc1O | 75 | 100 | 99 | 98 | 100 | 100 | 58 | 100 | 100
2 | NC(=O)c1sc(-c2ccnc(N)n2)nc1-c1ccc(Cl)cc1Cl | 83 | 92 | 92 | 80 | 100 | 77 | 72 | 100 | 100
3 | COc1ccc(-c2nc(-c3ccnc(N)n3)sc2C(N)=O)c(Cl)c1 | 99 | 100 | 77 | 84 | 32 | 55 | 100 | 100 | 100
